One data set deals with MCF7. As to the kind of experiment: Cytotoxicity against human MCF7 cells after 48 hrs by WST-1 assay. The settings on record: MCF7, 48 h. Type of data set: functional, cell-based. In a few lines: (§1)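 Dark cytotoxicity (no light exposure) by WST-1 tetrazolium-to-formazan conversion reflecting metabolic activity; compounds tested at concentrations up to 50 μM for 24, 48 or 72 h; IC50 taken as concentration giving 50% inhibition of cell viability.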

Data set [1] in a line: Cellular uptake in mitochondria of human U2OS cells at 1 uM after 10 to 40 mins by fluorescence microscopy. Type of data set: ADME. In a few lines: (§2)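 Live cells were treated with 1 μM Bodipy conjugates for at least 40 min and then co-stained with MitoTracker Red FM (100 nM, 10 min). Imaging by fluorescence microscopy assessed colocalisation with the green signal and the state of the mitochondrial network.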

The test system of data set [2] is U2OS. The data set can be described thus: Cellular uptake in human U2OS cells at 1 uM after 45 to 60 mins by fluorescence microscopy. Type of data set: ADME, cell-based. Put shortly: (§3)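 Uptake into living cells was followed by fluorescence microscopy at 10, 20 and 40 min and at 1, 3, 5 and 24 h. Green-emitting Bodipy conjugates were given at 1 μM. A Bodipy dye-only stain served as control for dye-driven localisation.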

Data set [3] in a line: Cellular uptake in mitochondria of human PC3 cells at 1 uM after 10 to 40 mins by fluorescence microscopy. Format: ADME. The settings on record: pc-3, 1 µM. In a few lines: as §2
Data set [4] is described as follows: Cellular uptake in human MIAPaCa2 cells at 1 uM after 20 mins by fluorescence microscopy. Conditions: mia paca-2, 20 min. Type of data set: ADME, cell-based. Put shortly: as §3
For data set [5], the system named is LNCaP. The data set can be described thus: Cellular uptake in human LNCAP cells at 1 uM after 20 mins by fluorescence microscopy. Format: ADME, cell-based. In a few lines: as §3
Data set [6] concerns U2OS. The data set can be described thus: Induction of ER stress in Endoplasmic reticulum of human U2OS cells assessed as small vesicle formation from ER network at 1 uM after 3 to 5 hrs by fluorescence microscopy. Format: functional, cell-based. Put shortly:
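U-2 OS live cells were incubated with conjugates at 1 μM for 1, 3 and 5 h. Fluorescence microscopy was used to score small vesicles or pouches budding from the ER network.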

The nature of data set [7]: Cytotoxicity against rat peritoneal cells assessed as reduction in cell viability at 40 uM after 24 hrs by WST-1 assay.
For data set [8], the system named is LNCaP. The data set can be described thus: Cellular uptake in human LNCAP cells at 1 uM after 40 mins to 24 hrs by fluorescence microscopy. Type of data set: ADME, cell-based. Put shortly: as §3
The subject of another data set is HT-29. As to the kind of experiment: Cytotoxicity against human HT-29 cells after 48 hrs by WST-1 assay. Format: functional, cell-based. Conditions: HT-29, 48 h. Put shortly: as §1
The nature of data set [9]: Cellular uptake in human PC3 cells at 1 uM after 20 mins by fluorescence microscopy. Type of data set: ADME, cell-based. The settings on record: pc-3, 20 min. Put shortly: as §3
Data set [10] relates to U2OS. As to the kind of experiment: Induction of LPS-induced NO production in human U2OS cells at 40 uM after 24 hrs using DAR-2 probe by fluorescence assay. Format: functional, cell-based. In a few lines:
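NO in living cells (PC-3, LNCaP, MCF-7, U-2 OS) was imaged by fluorescence microscopy with the NO-specific red-emitting probe DAR-2 after compound stimulation.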

The species entered for the next data set is Rattus norvegicus. The data set can be described thus: Induction of TNFalpha production in rat peritoneal cells at 10 uM after 24 hrs using by ELISA. Type of data set: functional, cell-based. In a few lines: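 Rat peritoneal cells exposed to compounds at 10 μM for 24 h; secreted TNF-α quantified by ELISA; LPS (1000 pg·mL−1) and parent trilobolide (1 μM) as positive controls; mean ± SEM of two independent experiments, n = 4, compared with untreated cells.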

Data set [11] can be described thus: Cellular uptake in Endoplasmic reticulum of human HeLa cells at 1 uM after 1 hr by fluorescence microscopy. Type of data set: ADME, cell-based. Put shortly: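 Live-cell fluorescence microscopy of cells exposed to Bodipy-labelled conjugates at 1 μM for 1 h. ER was co-stained with ER-Tracker Blue-White DPX (100 nM, 20 min) to check colocalisation. A Bodipy dye-only stain served as control.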

A short description of data set [12]: Cellular uptake in HEK293T cells at 1 uM after 40 mins to 24 hrs by fluorescence microscopy. The settings on record: human, hek-293t. Type of data set: ADME, cell-based. In a few lines: as §3
The test system of the next data set is C2C12. The data set can be described thus: Cellular uptake in mouse C2C12 cells at 1 uM after 40 mins to 24 hrs by fluorescence microscopy. Type of data set: ADME, cell-based. Conditions: c2c12, 1 µM. In a few lines: as §3
The test system of another data set is A549. As to the kind of experiment: Cellular uptake in human A549 cells at 1 uM after 40 mins to 24 hrs by fluorescence microscopy. The settings on record: a549, 1 µM. Format: ADME, cell-based. In a few lines: as §3
A further data set relates to HeLa. As to the kind of experiment: Cellular uptake in human HeLa cells at 1 uM after 40 mins to 24 hrs by fluorescence microscopy. Type of data set: ADME, cell-based. Put shortly:
as §3

The source made the active and inactive calls. The rule behind the calls is not given here.

Take `C/C=C(/C)C(=O)O[C@@H]1C[C@H]2C(=C1C)[C@@H]1OC(=O)[C@@](C)(O)[C@@]1(O)[C@@H](OC(=O)CCOCCOCCOCCOCCn1cc(COc3ccc(C4=C5C=CC=[N+]5[B-](F)(F)n5cccc54)cc3)nn1)C[C@]2(C)OC(C)=O`: the half-maximal inhibitory concentration (IC50) with MCF7 was 6.3 µM; in the data set with HT-29, 14.2 µM. Besides, the Drug uptake result in [1] is given as “Not Active”; in the data set with U2OS [2], “Not Active”; in data set [3], “Not Active”; in [4] it was “Active”; with LNCaP [5], “Active”; with LNCaP [8] it was “Active”. Moreover, the Drug uptake result in data set [9] and in [11] was “Active” throughout. Moreover, the result in the data set on U2OS [6], with U2OS [10] and in the data set filed under Rattus norvegicus was Active. Moreover, the Activity entry in [7] is recorded as “Non-toxic”.

On to `C/C=C(/C)C(=O)O[C@@H]1C[C@H]2C(=C1C)[C@@H]1OC(=O)[C@@](C)(O)[C@@]1(O)[C@@H](OC(=O)CCCCn1cc(COc3ccc(C4=C5C=CC=[N+]5[B-](F)(F)n5cccc54)cc3)nn1)C[C@]2(C)OC(C)=O`, for which the Drug uptake result in [12] is “Active”; in the data set on C2C12, “Active”; in data set [1], “Not Active”; in the data set on U2OS [2] it was “Not Active”; in data set [3] it was “Not Active”; in data set [4], “Active”. Also, the Drug uptake entry (in the data set on LNCaP [5]; in the data set on LNCaP [8]; in the data set on A549; in the data set with HeLa; in data set [9]; in data set [11]) was “Active” in each case. In addition, the concentration for half-maximal inhibition (IC50) was 12.8 µM with MCF7 and over 50 µM in the data set on HT-29. The outcome in the data set with U2OS [6] and with U2OS [10] was Active.

(Values after ChEMBL document CHEMBL3352255, “Tailor-made fluorescent trilobolide to study its biological relevance” (J Med Chem, 2014).)
